The text below walks through data of ChEMBL document CHEMBL1671709, “Small-molecule screening using a whole-cell viral replication reporter gene assay identifies 2-{[2-(benzoylamino)benzoyl]amino}-benzoic acid as a novel antiadenoviral compound” (Antimicrob Agents Chemother, 2010).

Activity calls are given as the source filed them. The rule behind the calls is not given here. Some results are limits rather than exact numbers.

In data set [1] the test system is Human adenovirus 5. The data set can be described thus: Antiviral activity against Human adenovirus type 5 infected in human A549 cells assessed as inhibition of viral replication by QPCR at 5 uM after 24 hrs. Format: functional, organism-based. An outline of the steps: (§1)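 A549 cells (~10^5/well) seeded the day before; compound (0.5–15 µM) and 1 pg Ad virions per cell added together in DMEM with 1% FBS, final DMSO <1%. After 24 h at 37 °C, 5% CO2, cells harvested and DNA extracted. Viral genomes quantified by real-time PCR against Ad5 DNA standard curves, normalized to cellular RNase P. EC50 taken as 50% inhibition of replication; three independent duplicate experiments.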

Data set [2] concerns Human adenovirus 5. Description: Antiviral activity against Human adenovirus type 5 infected in human A549 cells assessed as inhibition of viral replication by QPCR at 15 uM after 24 hrs. The data set is classed as functional, organism-based. Summed up:
as §1

A short description of data set [3]: Antiviral activity against Human adenovirus type 11p slobitski infected in A549 cells assessed as inhibition of DNA replication by QPCR assay. The data set is classed as functional, cell-based, Human adenovirus 11p. Conditions: Human mastadenovirus B. An outline of the steps: (§2)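 A549 cells (about 10^5/well) were seeded the day before. Compound (0.5–15 µM, DMSO <1%) and 1 pg virions/cell were added together in DMEM with 1% FBS and held 24 h at 37°C. DNA was then extracted and viral genomes counted by TaqMan QPCR (AdDF probe, Ad5 or Ad11 DNA standards 5–5×10^5 copies), normalized to RNase P. EC50 is the 50% replication inhibition point, from at least two independent duplicate experiments.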

Data set [4] can be described thus: Cytotoxicity against human K562 cells assessed as viable cells after 24 hrs by MTT assay. The data set is classed as cell-based. Conditions: read-out: Activity. Summed up:
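K562 cells (50,000/well) in phenol-red-free RPMI with 5% FBS, compound at 50 µM final (serial 25–0.78 µM in triplicate for dose-response), 24 h at 37 °C, 5% CO2, after the GFP fluorescence read. MTT added for 2 h, formazan dissolved in acidic isopropanol/Triton X-100, absorbance at 570 nm.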
(In general: Formazan colour is commonly taken as a measure of viable cells.)

The test system of data set [5] is Human adenovirus 5. Description: Antiviral activity against Human adenovirus type 5 F2853-5b infected in human A549 cells assessed as inhibition of hexon protein expression after 24 hrs using propidium iodide by FACS analysis. Format: functional, organism-based. Conditions: in the assay text read “using anti-hexon monoclonal antibody” for “using propidium iodide”. Summed up:
(§3)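 A549 cells (~2×10^5) seeded the day before. Compound (5 and 15 µM) added together with virus, 1 pg Ad5 or 0.5 pg Ad11p virions per cell, in DMEM with 1% FBS, DMSO <1%. After 24 h at 37 °C cells fixed in 2% paraformaldehyde and permeabilized with saponin. Stained with anti-hexon mouse monoclonal then Alexa Fluor 488 anti-mouse; read by flow cytometry. Two independent duplicate experiments.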

The test system of data set [6] is Human adenovirus 5. Description: Antiviral activity against Human adenovirus type 5 F2853-5b infected in A549 cells assessed as inhibition of DNA replication by QPCR assay. The data set is classed as functional, organism-based. The note with it: Human mastadenovirus C. Summed up: as §2
The subject of data set [7] is A549. Description: Inhibition of [35S]-labeled Human adenovirus type 11p slobitski binding to human A549 cells at 15 uM. Format: functional, cell-based. The note with it: Human adenovirus 11p. An outline of the steps: (§4)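 A549 cells detached with 0.05% EDTA, allowed to recover 1 h, then suspended in PBS with 1% FBS and 0.01% NaN3 (200,000/well) on ice. Compound at 5 and 15 µM final, DMSO <1%, plus 5 pg 35S-labeled Ad5 or Ad11p virions per cell, rocked 1 h on ice. Cells washed three times; bound radioactivity counted by liquid scintillation. Three independent duplicate experiments.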

The nature of data set [8]: Antiviral activity against Human adenovirus type 4 RI-67 infected in A549 cells assessed as inhibition of DNA replication by QPCR assay. The data set is classed as functional, cell-based, Human adenovirus 4. Conditions: Human mastadenovirus E, RI-67, A549. An outline of the steps: as §2
The nature of data set [9]: Antiviral activity against Human adenovirus type 41 Tak infected in A549 cells assessed as inhibition of DNA replication by QPCR assay. Format: functional, cell-based, Human adenovirus 41. Conditions: Human mastadenovirus F. Summed up:
as §2

Data set [10] relates to Human adenovirus D37. The data set can be described thus: Antiviral activity against Human adenovirus type 37 1477 infected in A549 cells assessed as inhibition of DNA replication by QPCR assay. Format: functional, organism-based. Conditions: Human mastadenovirus D, 1477, A549. An outline of the steps: as §2
The test system of data set [11] is A549. Description: Cytotoxicity against human A549 cells assessed as dead cells at 15 uM after 24 hrs using PI by FACS analysis. The data set is classed as cell-based. The note with it: a549, 24 h. Summed up:
(§5)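 A549 cells (2×10^5) seeded the day before in DMEM with 1% FBS; K562 cells (200,000) in RPMI 1640 with 5% FBS added just before compound. Compound at 5 and 15 µM, DMSO <1%, 24 h at 37 °C, 5% CO2. Cells washed, resuspended in PBS with 1 µg propidium iodide; dead cells counted by flow cytometry. Two independent duplicate experiments.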

Data set [12] has as its system Human adenovirus 5. Description: Antiviral activity against Human adenovirus type 5 infected in human A549 cells assessed as inhibition of viral replication by QPCR after 24 hrs. The note with it: Human mastadenovirus C, A549, 24 h. The data set is classed as functional, organism-based. Summed up: as §1
Data set [13] can be described thus: Antiviral activity against Human adenovirus type 31 1315/63 infected in A549 cells assessed as inhibition of DNA replication by QPCR assay. The note with it: Human mastadenovirus A, 1315/63, A549. Format: functional, cell-based, Human adenovirus 31. Summed up:
as §2

In data set [14] the test system is Human adenovirus 5. The data set can be described thus: Inhibition of [35S]-labeled Human adenovirus type 5 F2853-5b binding to human A549 cells at 15 uM. Format: functional, organism-based. An outline of the steps:
as §4

A short description of data set [15]: Antiviral activity against Human adenovirus type 11p in human K562 cells harboring green fluorescent protein-expressing RCAd11pGFP vector assessed as inhibition of RCAd11pGFP genome expression. The note with it: Human mastadenovirus B. Format: functional, cell-based, Human adenovirus 11p. An outline of the steps: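 K562 cells (50,000/well) in phenol-red-free RPMI with 5% FBS, infected with RCAd11pGFP at 1 pg/cell. The 5 mM DMSO stock was diluted 1:1 serially from 25 to 0.78 µM, with final DMSO <1%, run in triplicate.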

A short description of data set [16]: Selectivity index, ratio of CC50 for human A549 cells to EC50 for Human adenovirus type 5. Format: toxicity, cell-based. Conditions: read-out: Selectivity Index. Summed up:
(§6)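 About 50,000 A549 cells seeded the day before; compound titrated in DMEM with 1% FBS for 24 h. XTT then added and incubated 2 h at 37 °C, with absorbance read at 450 nm. CC50 is the concentration leaving 50% of cells viable. Selectivity index is CC50 divided by the QPCR EC50 for each virus. Three independent duplicate experiments.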

Data set [17] deals with A549. Description: Antiviral activity against Human adenovirus type 11p in human A549 cells harboring green fluorescent protein-expressing RCAd11pGFP vector assessed as inhibition of RCAd11pGFP genome expression. The data set is classed as functional, cell-based. The note with it: Human adenovirus 11p.
The nature of data set [18]: Antiviral activity against Human adenovirus type 11p in human K562 cells harboring green fluorescent protein-expressing RCAd11pGFP vector assessed as inhibition of RCAd11pGFP genome expression at 50 uM relative to untreated control. Format: functional, Human adenovirus 11p. The note with it: Human mastadenovirus B. Summed up:
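Single-point screen done once in K562 cells (50,000/well) in phenol-red-free RPMI with 5% FBS, with RCAd11pGFP at 1 pg/cell. Compound was at 50 µM final, from a 5 mM DMSO stock. Each plate held six DMSO-only uninfected wells and six infected DMSO wells. After 24 h at 37°C in 5% CO2, GFP fluorescence was read at 485 nm, then MTT viability.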

Data set [19] deals with A549. The data set can be described thus: Antiviral activity against Human adenovirus type 11p slobitski infected in human A549 cells assessed as inhibition of hexon protein expression after 24 hrs using propidium iodide by FACS analysis. Format: functional, cell-based. Conditions: Human adenovirus 11p, in the assay text read “using anti-hexon monoclonal antibody” for “using propidium iodide”. Summed up: as §3
In general terms: A flow cytometer gives signals particle by particle.

A short description of data set [20]: Antiviral activity against Human adenovirus type 11p infected in human A549 cells assessed as inhibition of viral replication by QPCR after 24 hrs. The note with it: Human mastadenovirus B, A549, 24 h. Format: functional, cell-based, Human adenovirus 11p. An outline of the steps: as §1
Data set [21] can be described thus: Selectivity index, ratio of CC50 for human A549 cells to EC50 for Human adenovirus type 11p. The data set is classed as toxicity, cell-based. The note with it: read-out: Selectivity Index. An outline of the steps:
as §6

The subject of data set [22] is K562. Description: Cytotoxicity against human K562 cells assessed as dead cells at 15 uM after 24 hrs using PI by FACS analysis. The data set is classed as cell-based. The note with it: k562, 24 h. An outline of the steps: as §5
Data set [23] is described as follows: Cytotoxicity against human Fibroblast cells assessed as dead cells at 15 uM after 24 hrs using PI by FACS analysis. Format: cell-based.
Data set [24] is described as follows: Cytotoxicity against human A549 cells by XTT assay. Format: cell-based. Summed up: as §6

For orientation: inhibition means the relative decrease from the control value, in per cent. One may read the EC50 as the concentration at which the effect is half-maximal. By CC50 is commonly meant the concentration giving 50% cytotoxicity. A low value points to greater toxicity to the cells.

For the compound `O=C(Nc1ccccc1C(=O)Nc1ccccc1C(=O)Nc1ccccc1C(=O)O)c1ccccc1`, the inhibition entry in [1] and in data set [2] was “inactive” in each case.
Turning to `O=C(Nc1ccccc1C(=O)Nc1ccccc1C(=O)O)c1ccccc1`, the EC50 in data set [3] came to 2.9 µM; in data set [6], 3.7 µM; in data set [8], 3.6 µM; in data set [9], 2.4 µM; in [10], 4.7 µM; in data set [12], 3.7 µM. Further, the figures for the EC50 in data set [13], in [15] and in data set [20] were 3.9 µM, 28.6 µM and 2.9 µM, respectively. Further, the viability at 24 h in [4] worked out at 100%. Moreover, the inhibition result in data set [5] and in data set [19] was “Dose-dependent effect” in each case. For the same compound, the inhibition result in [7] and in [14] was “inactive” each time. Also, the inhibition result in [1], in data set [17] and in data set [2] was “Active” throughout. In addition, the Activity in data set [11], in data set [22] and in [23] was below 2% each time. Besides, the selectivity ratio in [16] turned out to be 54; in data set [21], 68. Besides, in data set [18], the inhibition at 50 µM came to 100%. Besides, half-maximal cytotoxicity in data set [24] (CC50) was put at 199 µM.
Consider `O=C(Nc1ccccc1C(=O)O)c1ccccc1`, for which the inhibition result in data set [1] and in data set [2] was “inactive” in each case.
With `Nc1ccn(C[C@@H](CO)OCP(=O)(O)O)c(=O)n1` [CIDOFOVIR], the EC50 came to 16.5 µM in data set [3] and 19.9 µM in data set [6].
